Legend:
[1] = Intrinsic clearance in human liver microsomes assessed per mg protein by LC-MS/MS analysis; type: ADME, Microsome
[2] = Intrinsic clearance in rat hepatocytes assessed per million cells by LC-MS/MS analysis; type: ADME, cell-based, Hepatocyte
[3] = Half life in mouse plasma; type: ADME, cell-free
[4] = Half life in mouse liver microsomes; type: ADME, Microsome
[5] = Cmax in Balb/c mouse at 10 mg/kg, ip measured after 1 hr by LC-MS/MS analysis; type: ADME, organism-based; set-up: route intraperitoneal, dose 10 mg/kg, time 1 hrs; details: in vivo
How it was run: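 BALB/c mice (n=3) received a single 10 mg/kg intraperitoneal dose. Retro-orbital blood samples were taken at 0.083, 0.25, 0.5, 1, 2, 4, 8 and 24 h post-dose, and plasma levels were quantified by LC-MS-MS. Cmax is the mean of the three animals, read from the plasma concentration–time profile.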

[6] = Tmax in Balb/c mouse at 10 mg/kg, ip by LC-MS/MS analysis; type: ADME, organism-based; details: in vivo
How it was run: (§1)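 BALB/c mice, n=3, single 10 mg/kg intraperitoneal dose. Blood (50 μL) taken by retro-orbital bleed at 0.083, 0.25, 0.5, 1, 2, 4, 8 and 24 h post-dose. Plasma levels measured by LC-MS-MS. Brain and plasma levels from sparse sampling at 0.5 and 4 h; LLOQ 9.77 ng/mL.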

[7] = Drug level in Balb/c mouse brain at 10 mg/kg, ip measured after 0.5 hrs by LC-MS/MS analysis; type: ADME, organism-based; details: in vivo, BLD = below limit of detection; how it was run: as §1
[8] = Permeability in human Caco2 cells; type: ADME, cell-based; details: caco-2

Row | SMILES | CLint [1] [µL/min/mg] | also measured
1 | Cn1cc(-c2cnc3[nH]ccc3c2)cn1 | > 300 | –
2 | Cn1cc(-c2cnc3[nH]cc(-c4ccccc4F)c3c2)cn1 | 150 | –
3 | Cn1cc(-c2cnc3[nH]cc(-c4cc(F)cc(C#N)c4)c3c2)cn1 | 91 | –
4 | Cn1cc(-c2cnc3[nH]cc(-c4ccc(C#N)cc4)c3c2)cn1 | 51 | –
5 | Cn1cc(-c2cnc3[nH]cc(-c4ccnc(C#N)c4)c3c2)cn1 | 190 | –
6 | c1nc2[nH]cc(C3CCCNC3)c2cc1-c1cnn(C2CCOCC2)c1 (configuration not stated) | < 3 | –
7 | Cn1cc(-c2cnc3[nH]cc(-c4ccncc4)c3c2)cn1 | 39 | –
8 | N#Cc1cccc(-c2c[nH]c3ncc(N4CCCC4)cc23)c1 | 50 | –
9 | CS(=O)(=O)c1ccc(Nc2cnc3[nH]cc(-c4cccc(C#N)c4)c3c2)cc1 | 33 | –
10 | Cn1cc(-c2cnc3c(c2)c(-c2cccc(C#N)c2)cn3C)cn1 | 180 | –
11 | CC(C)(C)OC(=O)N1CCN(c2cnc3[nH]cc(-c4cccc(C#N)c4)c3c2)CC1 | 94 | –
12 | N#Cc1cccc(-c2c[nH]c3ncc(-c4cnn(C5CCOCC5)c4)cc23)c1 | 46 | –
13 | Cn1cc(-c2cnc3[nH]cc(-c4ccccc4C#N)c3c2)cn1 | 200 | –
14 | Cn1cc(Nc2cnc3[nH]cc(-c4cccc(C#N)c4)c3c2)cn1 | 15 | –
15 | Cn1cc(-c2cnc3[nH]cc(-c4ccc(C(=O)O)cc4)c3c2)cn1 | < 3 | –
16 | N#Cc1cccc(-c2c[nH]c3ncc(-c4ccncc4)cc23)c1 | 160 | –
17 | CN1CCN(c2cnc3[nH]cc(-c4cccc(C#N)c4)c3c2)CC1 | 44 | –
18 | Cn1cc(-c2cnc3[nH]cc(-c4ccc(Cl)c(Cl)c4)c3c2)cn1 | 51 | –
19 | Cn1cc(-c2cnc3[nH]cc(-c4ccc(F)c(F)c4)c3c2)cn1 | 90 | –
20 | Cn1cc(-c2cnc3[nH]cc(-c4cccc(F)c4)c3c2)cn1 | 110 | –

Row | SMILES | CLint [1] [µL/min/mg] | also measured
21 | Cn1cc(-c2cnc3[nH]cc(C4CCNCC4)c3c2)cn1 | 3 | –
22 | Cn1cc(-c2cnc3[nH]cc(C4CCCN(C(=O)OC(C)(C)C)C4)c3c2)cn1 (configuration not stated) | > 300 | –
23 | N#Cc1cccc(-c2c[nH]c3ncc(-c4cn[nH]c4)cc23)c1 | 290 | –
24 | COc1ccc(-c2c[nH]c3ncc(-c4cnn(C)c4)cc23)cc1 | 180 | –
25 | Cn1cc(-c2cnc3[nH]cc(-c4ccccc4)c3c2)cn1 | 200 | –
26 | Cn1cc(-c2cnc3occ(-c4cccc(C#N)c4)c3c2)cn1 | 130 | –
27 | Cn1cc(-c2cnc3[nH]cc(-c4cccc(N)c4)c3c2)cn1 | 290 | –
28 | Cn1cc(-c2cnc3[nH]cc(-c4ccc(Cl)cc4)c3c2)cn1 | 57 | –
29 | c1cc(-c2c[nH]c3ncc(-c4cnn(C5CCOCC5)c4)cc23)ccn1 | 29 | –
30 | CN1CCCN(c2cnc3[nH]cc(-c4cccc(C#N)c4)c3c2)CC1 | 82 | –
31 | N#Cc1cccc(-c2n[nH]c3ncc(-c4cnn(C5CCOCC5)c4)cc23)c1 | 42 | –
32 | Cc1ccc(-c2c[nH]c3ncc(-c4cnn(C)c4)cc23)cc1 | 130 | –
33 | Cn1cc(-c2c[nH]c3ncc(-c4cccc(C#N)c4)cc23)cn1 | 300 | –
34 | Cn1cc(-c2cnc3[nH]cc(-c4cccnc4)c3c2)cn1 | 90 | –
35 | Cn1cc(-c2cnc3[nH]cc(-c4ccc(F)cc4)c3c2)cn1 | 130 | –
36 | Cc1ccc(S(=O)(=O)n2cc(-c3cccc(C#N)c3)c3cc(-c4cnn(C)c4)cnc32)cc1 | 15 | –
37 | Cn1cc(-c2cnc3[nH]cc(-c4ccc(C(N)=O)cc4)c3c2)cn1 | 14 | –
38 | Cn1cc(-c2cnc3[nH]cc(C4CCN(C(=O)OC(C)(C)C)C4)c3c2)cn1 (configuration not stated) | 180 | –
39 | Cc1nn(C)cc1-c1cnc2[nH]cc(-c3cccc(C#N)c3)c2c1 | 250 | –
40 | CC(C)(C)OC(=O)N1CCC(n2cc(-c3cnc4[nH]cc(-c5cccc(C#N)c5)c4c3)cn2)CC1 | 91 | –

Row | SMILES | CLint [1] [µL/min/mg] | also measured
41 | N#Cc1cccc(-c2c[nH]c3ncc(-c4cnn(C5CCNCC5)c4)cc23)c1 | < 3 | CLH [2]: 19 µL/min; t1/2 [3]: > 2 h; t1/2 [4]: 0.567 h; Cmax [5]: 4413.3 ng/mL; Tmax [6]: 1 h; Drug uptake [7]: Bld; permeability [8]: Permeable
42 | Cn1cc(-c2cnc3[nH]cc(-c4ccc5[nH]ccc5c4)c3c2)cn1 | 300 | –
43 | Cn1cc(-c2cnc3[nH]cc(C4CCNC4)c3c2)cn1 (configuration not stated) | < 3 | –
44 | Cn1cc(-c2cnc3[nH]cc(-c4ccc(O)cc4)c3c2)cn1 | 50 | –
45 | CS(=O)(=O)N1CCN(c2cnc3[nH]cc(-c4cccc(C#N)c4)c3c2)CC1 | 32 | –
46 | Cc1c(-c2cnn(C)c2)cnc2[nH]cc(-c3cccc(C#N)c3)c12 | 210 | –
47 | Cn1cc(-c2ccc3[nH]cc(-c4cccc(C#N)c4)c3c2)cn1 | 190 | –
48 | CN1CCC(n2cc(-c3cnc4[nH]cc(-c5cccc(C#N)c5)c4c3)cn2)CC1 | 17 | –
49 | Cn1cc(-c2cnc3[nH]cc(-c4cccc([N+](=O)[O-])c4)c3c2)cn1 | 14 | –
50 | N#Cc1cccc(-c2c[nH]c3ncc(N4CCCCC4)cc23)c1 | 300 | –
51 | N#Cc1cccc(-c2c[nH]c3ncc(-c4cncnc4)cc23)c1 | 31 | –
52 | CS(=O)(=O)c1ccc(-c2cnc3[nH]cc(-c4cccc(C#N)c4)c3c2)cc1 | 30 | –
53 | Cn1cc(-c2cnc3[nH]cc(-c4ccc5nonc5c4)c3c2)cn1 | 88 | –
54 | Cn1cc(-c2cnc3[nH]cc(-c4cncc(C#N)c4)c3c2)cn1 | 150 | –
55 | Cn1cc(-c2cnc3[nH]cc(C4CCN(C(=O)OC(C)(C)C)CC4)c3c2)cn1 | 300 | –
56 | Cn1cc(-c2cnc3[nH]cc(C4CCCNC4)c3c2)cn1 (configuration not stated) | < 3 | –
57 | Cn1cc(-c2cnc3[nH]cc(-c4ccc(F)c(C#N)c4)c3c2)cn1 | 64 | –
58 | Cn1cc(-c2cnc3[nH]cc(-c4cccc(C#N)c4)c3c2)cn1 | 190 | –
59 | Cc1nn(C)c(C)c1-c1cnc2[nH]cc(-c3cccc(C#N)c3)c2c1 | 300 | –
60 | COc1cccc(-c2c[nH]c3ncc(-c4cnn(C)c4)cc23)c1 | > 300 | –

Reference: ChEMBL document CHEMBL5034006, “Lead Optimization of 3,5-Disubstituted-7-Azaindoles for the Treatment of Human African Trypanosomiasis” (J Med Chem, 2021)
